Lipid droplet: hepatic lipid droplet formation modulation; 240,000 tested, 0.4% active; inhibition, % at 6.5 µM; AID 1656; AML12 mouse hepatocytes, oleate lipid droplets, BODIPY imaging;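 active means lipid droplet intensity inhibited by at least 50%, with more than 500 cells counted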
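Material – mouse AML12 hepatocyte cell line, fixed after treatment · Compound dosing – one dose, 6.5 µM compound · Times – compound with oleate, overnight · Measured by – Image-based BODIPY and DAPI two-channel analysis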
Arrestin-AP2 inh: inhibitors of human beta-arrestin and AP2 interaction. FITC-arrestin peptide / GST-AP2 beads, flow cytometry; AP2 beta2 appendage carries R879A mutation. inhibition, % at 10 µM. 340,000 tested, 0.31% active. AID 504490;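 active means inhibition above a set limit, near 3 SD of compounds lacking own fluorescence, cut at about 54% in these data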;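 further: plate controls were DMSO wells for no effect and 5 µM unlabelled arrestin peptide for full effect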
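System: GST-AP2 R879A glutathione beads. Medium: PBS with 0.05% Tween 20 and 0.1% BSA. Also added: FITC-arrestin peptide, 50 nM. Incubation: 12 min plus 1 h, RT. Measured by: high-throughput flow cytometry of beads, ex 488, em 535 nm. Evaluation: percent drop in bead-associated FITC signal.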
pCIP destab: p/CIP protein destabilization. 290,000 tested, 0.01% active. Q05BA5. AID 1984. decrease of EGFP signal, % at 10 µM. F442A p/CIP-EGFP cells, EGFP fluorescence, 16 h;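 active means EGFP signal decrease of at least 30% at 10 µM or well 3 SD below plate mean, unless failing retest; inactive means the rest, including hits failing retest or dose response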
CTSL1 counter: cathepsin L1 inhibition, PFM18AAP counter-screen; recombinant F. hepatica cathepsin L1, Z-Leu-Arg-MCA fluorescence; inhibition, % at 5.96 µM; 300,000 tested, 0.49% active;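 active means inhibition above the mean of all tested compounds plus 3 SD, set per screening campaign, cut at about 17% in these data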;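 further: 0% = plate median of test compound wells and 100% = 1 µM Z-Phe-Ala-diazomethylketone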
Arr-AP2 CP1: human beta-arrestin and AP2 interaction inhibition, cherry pick | shares compounds with Arrestin-AP2 inh | GST-AP2 beads, FITC arrestin peptide binding, flow cytometry; GST-fused beta2-adaptin appendage, R879A mutant | inhibition, % at 10 µM | 1,300 tested, 2% active | AID 504908;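 active means inhibition above a set limit, roughly 3 SD of non-fluorescent compound noise, cut at about 38% in these data; inactive means inhibition at or below that limit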;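 further: loss of bead fluorescence from 50 nM FITC arrestin peptide bound to appendage; 0% = negative control wells and 100% = excess unlabelled arrestin peptide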
Target sequence (P63010 whole entry, looked up, the tested form may be a part, one chain of several): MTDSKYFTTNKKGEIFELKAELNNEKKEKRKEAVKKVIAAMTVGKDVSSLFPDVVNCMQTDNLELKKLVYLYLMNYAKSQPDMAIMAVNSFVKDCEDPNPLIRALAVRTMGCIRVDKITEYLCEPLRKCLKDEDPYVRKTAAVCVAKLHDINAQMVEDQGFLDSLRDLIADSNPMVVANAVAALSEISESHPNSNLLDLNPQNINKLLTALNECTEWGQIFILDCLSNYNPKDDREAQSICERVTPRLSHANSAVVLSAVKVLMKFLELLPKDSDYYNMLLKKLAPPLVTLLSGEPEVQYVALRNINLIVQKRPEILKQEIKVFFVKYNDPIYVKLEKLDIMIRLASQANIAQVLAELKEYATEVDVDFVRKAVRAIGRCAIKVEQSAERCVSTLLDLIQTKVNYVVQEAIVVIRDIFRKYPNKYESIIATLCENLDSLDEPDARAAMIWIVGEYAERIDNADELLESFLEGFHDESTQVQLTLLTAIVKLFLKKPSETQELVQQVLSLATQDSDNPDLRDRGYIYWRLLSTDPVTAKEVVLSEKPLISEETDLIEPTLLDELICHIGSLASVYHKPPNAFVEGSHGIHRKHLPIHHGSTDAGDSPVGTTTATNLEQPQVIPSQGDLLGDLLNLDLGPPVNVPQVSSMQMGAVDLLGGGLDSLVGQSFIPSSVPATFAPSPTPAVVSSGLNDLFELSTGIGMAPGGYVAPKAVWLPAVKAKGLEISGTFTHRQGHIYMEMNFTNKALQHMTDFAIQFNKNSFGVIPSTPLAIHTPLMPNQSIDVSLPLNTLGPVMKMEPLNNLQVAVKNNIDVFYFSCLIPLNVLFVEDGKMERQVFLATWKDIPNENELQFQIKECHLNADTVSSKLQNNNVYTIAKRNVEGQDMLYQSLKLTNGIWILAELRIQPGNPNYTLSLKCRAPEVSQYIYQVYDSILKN
GST-FITC bead: counter-screen for beta-arrestin AP2 inhibitors: GST-GSH bead binding | AID 588338 | GST-fluorescein binding to GSH beads, fluorescence | 1,300 tested, 2% active | shares compounds with Arrestin-AP2 inh | inhibition, % at 10 µM;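 active means inhibition above 50%, about 3 SD of the inhibition seen with non-fluorescent compounds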;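 further: fluorescein maleimide labelled GST captured on 4 micron glutathione beads; higher means more loss of bead fluorescence from quenching or blocked binding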
Starred values were filed as active, the others as inactive; x = no result shown. In the library only some 1% were active in any assay of this set; here they are far more common.

SMILES	Lipid droplet	Arrestin-AP2 inh	pCIP destab	CTSL1 counter	Arr-AP2 CP1	GST-FITC bead
O=C(COC(=O)C1(c2ccccc2F)CCCC1)NCc1cccs1	1	58*	-9	4	-3	-5
O=C(NCCCNC(=O)c1ccco1)c1ccc(Cl)c(Cl)c1	-10	31	-6	2	x	x
CC(C)C(OC(=O)c1cccs1)C(=O)NCc1ccco1 (stereo not drawn)	7	3	0	-4	x	x
COc1ccc(-c2cc(-c3ccccc3)nc(SCC(=O)Nc3ncc(C)s3)c2C#N)cc1	26	4	-20	-1	x	x
CCOC(=O)C1=C(C)Nc2nc3ccccc3n2C1c1ccncc1 (stereo not drawn)	-1	4	1	4	x	x
Cc1cc(N2CCOCC2)n2nc(C(F)(F)F)c(-c3ccccc3)c2n1	37	1	5	x	x	x
CC(C)Nc1nnc(SC(C)C(=O)Nc2ccc(Cl)cn2)s1 (stereo not drawn)	0	55*	-2	3	0	5
O=C(C1=NN(c2ccccc2)C2C(=O)N(c3cccc(Cl)c3)C(=O)C12)c1ccccc1 (stereo not drawn)	1	5	-14	2	x	x
CCOc1ccc(/C=C2\CCC(C3CCCC3)C2=O)cc1OC (stereo not drawn)	0	59*	0	-3	12	-3
Cc1cccc(N=Nc2ccc(O)c3ncccc23)c1	-24	4	-3	2	x	x
O=C(CS(=O)(=O)c1ccccc1)Nc1nnc(C(F)(F)F)s1	0	6	-2	-1	x	x
Cc1ccc(-c2csc3nc(=O)c(C)nn23)cc1	x	x	-11	-2	x	x
Cc1nc2ccc(NC(=S)NC3CCCCC3)cc2nc1C	7	55*	3	-1	1	-7
COc1ccc(N=C2C(=Nc3ccc(OC)cc3)N(c3ccc(OC)cc3)C(=S)N2c2ccccc2)cc1	41	-2	2	1	x	x
COc1cc(C(=O)OCC(=O)Nc2nnc(-c3ccccc3)o2)cc(OC)c1OC	x	55*	x	-2	-6	-8
COc1ccc(OCCn2c(=N)n(CCO)c3ccccc32)cc1	x	35	8	2	x	x
COC(=O)Cn1c(CCS(=O)(=O)c2ccc(C)cc2)nc2ccccc21	-2	32	-10	-2	x	x
O=C(NCCc1c[nH]c2ccccc12)C(=O)NCC1OCCN1S(=O)(=O)c1ccccc1 (stereo not drawn)	-18	13	-7	0	x	x
CCOC(=O)COc1ccc(S(=O)(=O)Nc2cccc(SC)c2)cc1	9	1	5	0	x	x
Cc1noc(C)c1CSc1ncnc2sc(C)c(C)c12	x	105*	-2	-1	-7	2
COC(=O)COc1ccccc1C(=O)Nc1ccc(OC)cc1	-17	15	-8	0	x	x
CSc1nc2c(c(=O)n1Cc1ccccc1)SC(C)C2 (stereo not drawn)	-27	56*	-13	0	-5	-2
COC(=O)[C@H](NC(=O)c1cc(-c2ccccc2)nc2ccccc12)c1ccccc1	x	-8	x	2	x	x
O=C(CSCc1ccc(F)cc1)Nc1ccc(N2CCOCC2)cc1N1CCOCC1	x	0	x	x	x	x
O=C1C(Cl)=C(NC(=O)c2ccccc2)C(=O)C(Cl)=C1NC(=O)c1ccccc1	x	58*	-12	-2	75*	9
CCOC(=O)N1CCN(C(=O)CSc2nnc(-c3cccc(Cl)c3)o2)CC1	2	7	-10	-1	x	x
CCCc1c(C(=O)N/N=C/c2ccc(OC)c(OCc3ccccc3)c2)nnn1-c1nonc1N	-4	-2	6	1	x	x
O=C(N/N=C/c1cccn1-c1ccc([N+](=O)[O-])cc1)c1cccnc1	-5	-1	-15	1	x	x
Cc1c(O)c(=O)ccn1Cc1ccccc1	x	x	-4	-4	x	x
CC(=O)Nc1ccc(NC(=O)CCCc2c[nH]c3ccccc23)cc1	5	11	-15	0	x	x
